The molecules below were run on Mus musculus (assay: Antinociceptive activity against radiant heat-induced nociception in icv dosed CD1 mouse assessed as increase in tail withdrawal latency measured after 15 to 120 mins postdose by tail flick test).
Assay type: functional
Summary of the method: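 Male CD-1 mice anesthetized with ketamine-xylazine (80 + 10 mg/kg ip). Dosed into the right lateral ventricle (+2 mm ML, −0.3 mm AP to bregma, 2 mm depth). Tail flick with radiant heat, cut-off 15 s. Latency read at 15–120 min as %MPE.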
In the case of `Cc1ccc(N2CCN(CCCn3nc(C)ccc3=O)CC2)cc1`, the ED50 is reported as 13.8 µg.
Work on `C=Cc1c(C)nn(C)c(=O)c1NCCN1CCN(c2ccc(C)cc2)CC1` yielded an ED50 of 24.1 µg.
`C=Cc1c(C)nn(CCCN2CCN(c3cccc(OC)c3)CC2)c(=O)c1N` showed an ED50 of 72.6 µg.
`C=Cc1c(C)nn(CCCN2CCC(C)CC2)c(=O)c1N` showed an ED50 of 26.4 µg.
With `Cc1ccc(N2CCN(CCCn3nc(-c4ccccc4)c(-c4csc(C)n4)c(N)c3=O)CC2)cc1` the ED50 was 48.3 µg.
`C=Cc1c(C)nn(CCN2CCN(c3ccc(C)cc3)CC2)c(=O)c1N` gave an ED50 of 26.1 µg.
Work on `Cc1ccc(N2CCN(CCCn3cc(-c4ccncc4)cc(N)c3=O)CC2)cc1` yielded an ED50 of 7.6 µg.
`C=Cc1sc(=O)n(CCCN2CCN(c3ccc(C)cc3)CC2)c1C` showed an ED50 of 5.1 µg.
`C=Cc1c(C)nn(CCCN2CCN(c3cccc(Cl)c3)CC2)c(=O)c1N` gave an ED50 of 23.7 µg.
For `Cc1ccc(N2CCN(CCn3nc(C)c(-c4ccn[nH]4)c(N)c3=O)CC2)cc1`, the ED50 was 16.9 µg.
In the case of `C=Cc1cnn(CCCN2CCN(c3ccc(C)cc3)CC2)c(=O)c1N`, the ED50 is reported as 25.1 µg.
With `CN1CC[C@]23c4c5ccc(O)c4O[C@H]2[C@@H](O)C=C[C@H]3[C@H]1C5` [MORPHINE] the ED50 was 1.1 µg.
`C=Cc1c(C)nn(CCN2CCN(c3ccc(OC)cc3)CC2)c(=O)c1N` was tested, and the ED50 was 11.9 µg.
In the case of `C=Cc1c(C)nn(CCCN2CCN(C)CC2)c(=O)c1N`, the ED50 is reported as 8.7 µg.
In the case of `C=Cc1c(C)nn(CCCN2CCN(c3ccc(Cl)cc3)CC2)c(=O)c1N`, the ED50 is reported as 15.4 µg.
`C=Cc1c(C)nn(CCCN2CCN(c3cccc(C)c3)CC2)c(=O)c1N` was tested, and the ED50 was 51.55 µg.
In the case of `Cc1ccc(N2CCN(CCCn3nc(C)cc(N)c3=O)CC2)cc1`, the ED50 is reported as 4.9 µg.
For `Cc1ccc(N2CCN(CCn3nc(-c4ccccc4)c(-c4csc(C)n4)c(N)c3=O)CC2)cc1`, the ED50 was 25.1 µg.
`C=Cc1c(C)nn(CCCN2CCN(c3ccc(OC)cc3)CC2)c(=O)c1N` was tested, and the ED50 was 12.6 µg.

The molecules below were run on Mus musculus (assay: Antinociceptive activity against radiant heat-induced nociception in po dosed CD1 mouse assessed as increase in tail withdrawal latency measured after 15 to 120 mins postdose by tail flick test).
Assay type: functional
Summary of the method: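 Male CD-1 mice, 25–30 g; oral dosing. Radiant heat focused 3–4 cm from tail tip of hand-restrained mice; tail withdrawal latency recorded, cutoff 15 s at 15 V. Baseline = mean of three readings 15 min apart; latency at 15–120 min.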
`CN1CC[C@]23c4c5ccc(O)c4O[C@H]2[C@@H](O)C=C[C@H]3[C@H]1C5` [MORPHINE] was tested, and the ED50 was 3.5 mg/kg.

The molecules below were run on Mus musculus (assay: Antinociceptive activity against thermal nociception in po dosed CD1 mouse assessed as increase in latency period to elicit jumping or hind paw licking measured after 15 to 90 mins postdose by hot plate method).
Assay type: functional
Molecule `CN1CC[C@]23c4c5ccc(O)c4O[C@H]2[C@@H](O)C=C[C@H]3[C@H]1C5` [MORPHINE] has an ED50 of 6.9 mg/kg.

Reference: ChEMBL document CHEMBL1154181 (J Med Chem, 2009)
